Assay results from ChEMBL document CHEMBL1629684, “Effects of ravuconazole treatment on parasite load and immune response in dogs experimentally infected with Trypanosoma cruzi” (Antimicrob Agents Chemother, 2010).
Calls of active or inactive are those of the source.

Legend:
Canis familiaris [1] = experiment: Immunostimulatory activity in mongrel dog infected with Trypanosoma cruzi Berenice-78 assessed as production of antibody IgG at 7 mg/kg, po BID for 90 days measured up to 30 days by ELISA; assay type: functional, organism-based; design: dose 7 mg/kg; settings: Canis lupus familiaris
Summary of the method: (§1)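 Serum was taken before inoculation and then monthly until 6 months posttreatment, and stored at −80°C. ELISA plates were coated with alkaline extract of Y-strain parasites grown to exponential phase in LIT medium. Bound total IgG or IgG2 was detected with peroxidase-labeled anti-dog conjugates and read at 490 nm. Cutoff was the mean absorbance of 10 uninfected dogs plus 2 SD.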

Canis familiaris [2] = experiment: Toxicity in mongrel dog infected with Trypanosoma cruzi Berenice-78 assessed as weight loss at 12 mg/kg, po BID for 90 days started 12 to 22 days postinfection measured after 6 months; assay type: organism-based, Canis lupus familiaris; design: dose 12 mg/kg, route oral; settings: in vivo, 4383 h
Summary of the method: (§2)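 Body weight gain, in kg, was recorded for infected dogs 1 day and 6 months after the end of oral b.i.d. treatment. Treated animals were compared with infected untreated and noninfected control groups.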

Trypanosoma cruzi [3] = experiment: Antitrypanosomal activity against Trypanosoma cruzi Y infected in mongrel dog assessed as reduction in INFgamma production in right atrium at 7 mg/kg, po BID after 180 days by semiquantitative RT-PCR; assay type: functional, organism-based; design: dose 7 mg/kg; settings: Cardiac atrium
Summary of the method: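 Dogs were euthanized 6 months after the end of treatment. RNA was extracted from the right atrium with acid guanidinium thiocyanate-phenol-chloroform. One microgram was DNase treated and reverse transcribed with oligo(dT) for 1 h at 42°C. IFN-γ or IL-10 cDNA was amplified with 1.5 mM MgCl2: 94°C 5 min, n cycles of 94/57/72°C, final extension 72°C 6 min. Expression was scored semiquantitatively against infected untreated and noninfected dogs.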

Canis familiaris [4] = experiment: Immunostimulatory activity in mongrel dog infected with Trypanosoma cruzi Berenice-78 assessed as production of antibody IgG at 7 mg/kg, po BID for 90 days measured after 6 months by ELISA; assay type: functional, organism-based; design: dose 7 mg/kg; settings: Canis lupus familiaris; summary of the method: as §1
Canis familiaris [5] = experiment: Immunostimulatory activity in mongrel dog infected with Trypanosoma cruzi Berenice-78 assessed as production of antibody IgG2 at 12 mg/kg, po BID for 90 days measured up to 30 days by ELISA; assay type: functional, organism-based; design: dose 12 mg/kg; settings: Canis lupus familiaris; summary of the method: as §1
Trypanosoma cruzi [6] = experiment: Antimicrobial activity against Trypanosoma cruzi Y infected in mongrel dog assessed as survival of dog at 7 mg/kg, po BID started 12 to 22 days postinfection measured after 1 day; assay type: functional
Summary of the method: (§3)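 Four-month-old mongrel dogs (five per group) received 2.0 × 10^3 Y or Berenice-78 bloodstream trypomastigotes/kg. Oral dosing began 12–22 days postinfection, when parasitemia was detected by fresh blood examination: 12 mg/kg q12h for 90 days, or 7 mg/kg q12h for 60 days. Ear-vein blood was checked from day 10. Mortality was expressed as the cumulative percentage of dead animals.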

Trypanosoma cruzi [7] = experiment: Antitrypanosomal activity against Trypanosoma cruzi Y infected in mongrel dog assessed as reduction in IL10 production in right atrium at 7 mg/kg, po BID after 180 days by semiquantitative RT-PCR; settings: Cardiac atrium
Trypanosoma cruzi [8] = experiment: Antimicrobial activity against Trypanosoma cruzi Y infected in mongrel dog assessed as survival of dog at 12 mg/kg, po BID started 12 to 22 days postinfection measured after 1 day; assay type: functional; summary of the method: as §3
Canis familiaris [9] = experiment: Immunostimulatory activity in mongrel dog infected with Trypanosoma cruzi Berenice-78 assessed as production of antibody IgG at 12 mg/kg, po BID for 90 days measured after 6 months by ELISA; assay type: functional, organism-based; design: dose 12 mg/kg; settings: Canis lupus familiaris; summary of the method: as §1
Canis familiaris [10] = experiment: Immunostimulatory activity in mongrel dog infected with Trypanosoma cruzi Y assessed as production of antibody IgG at 7 mg/kg, po BID for 90 days measured after 6 months by ELISA; assay type: functional, organism-based; design: dose 7 mg/kg; settings: Canis lupus familiaris, in the assay text read “for 60 days” for “for 90 days”; summary of the method: as §1
Canis familiaris [11] = experiment: Immunostimulatory activity in mongrel dog infected with Trypanosoma cruzi Y assessed as production of antibody IgG2 at 12 mg/kg, po BID for 90 days measured after 6 months by ELISA; assay type: functional, organism-based; design: dose 12 mg/kg; settings: Canis lupus familiaris; summary of the method: as §1
Canis familiaris [12] = experiment: Toxicity in mongrel dog infected with Trypanosoma cruzi Berenice-78 assessed as weight loss at 7 mg/kg, po BID for 90 days started 12 to 22 days postinfection measured after 1 day; assay type: organism-based, Canis lupus familiaris; design: dose 7 mg/kg, route oral; settings: in vivo, 24 h; summary of the method: as §2
Trypanosoma cruzi [13] = experiment: Antimicrobial activity against Trypanosoma cruzi Berenice-78 infected in mongrel dog assessed as suppression of microbial proliferation at 12 mg/kg, po BID started 12 to 22 days postinfection measured after 1 day; assay type: functional, organism-based; design: dose 12 mg/kg
Summary of the method: (§4)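 Mongrel dogs, 4 months old, dewormed and vaccinated, were inoculated with 2.0 × 10^3 bloodstream trypomastigotes/kg. Oral b.i.d. (q12h) dosing began 12 to 22 days postinfection, once parasitemia appeared. Dosing ran 90 days at 12 mg/kg and 60 days at 7 mg/kg, with 5 dogs per group. Parasitemia was read by fresh-blood examination of marginal ear vein blood from day 10 of infection until parasites were undetectable.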

Trypanosoma cruzi [14] = experiment: Antimicrobial activity against Trypanosoma cruzi Berenice-78 infected in mongrel dog assessed as survival of dog at 12 mg/kg, po BID started 12 to 22 days postinfection measured after 1 day; assay type: functional; summary of the method: as §3
Canis familiaris [15] = experiment: Immunostimulatory activity in mongrel dog infected with Trypanosoma cruzi Y assessed as production of antibody IgG at 12 mg/kg, po BID for 90 days measured after 6 months by ELISA; assay type: functional, organism-based; design: dose 12 mg/kg; settings: Canis lupus familiaris; summary of the method: as §1
Trypanosoma cruzi [16] = experiment: Antimicrobial activity against Trypanosoma cruzi Y infected in mongrel dog assessed as parasite level in blood of dog at 7 mg/kg, po BID started 12 to 22 days postinfection measured after 30 days by PCR analysis; assay type: functional
Summary of the method: (§5)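 Blood PCR for T. cruzi on treated dogs (n = 5 per group) at 1 and 6 months posttreatment. Each reaction took 2 μl blood DNA template in Tris-HCl pH 9.0, 75 mM KCl, 3.5 mM MgCl2 and 0.2 mM dNTPs. Cycling was 95°C 5 min, then 2 cycles annealing at 30°C, 33 cycles at 40°C, and 72°C 5 min. Products were run on 6% polyacrylamide and silver stained. Reported as rate of positive animals.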

Trypanosoma cruzi [17] = experiment: Antimicrobial activity against Trypanosoma cruzi Berenice-78 infected in mongrel dog assessed as parasite level in blood of dog at 7 mg/kg, po BID started 12 to 22 days postinfection measured after 30 days by PCR analysis; assay type: functional; summary of the method: as §5
Canis familiaris [18] = experiment: Immunostimulatory activity in mongrel dog infected with Trypanosoma cruzi Berenice-78 assessed as production of antibody IgG2 at 12 mg/kg, po BID for 90 days measured after 6 months by ELISA; assay type: functional, organism-based; design: dose 12 mg/kg; settings: Canis lupus familiaris; summary of the method: as §1
Canis familiaris [19] = experiment: Toxicity in mongrel dog infected with Trypanosoma cruzi Berenice-78 assessed as weight loss at 7 mg/kg, po BID for 90 days started 12 to 22 days postinfection measured after 6 months; assay type: organism-based, Canis lupus familiaris; design: dose 7 mg/kg, route oral; settings: in vivo, 4383 h; summary of the method: as §2
Canis familiaris [20] = experiment: Immunostimulatory activity in mongrel dog infected with Trypanosoma cruzi Y assessed as production of antibody IgG2 at 7 mg/kg, po BID for 90 days measured after 6 months by ELISA; assay type: functional, organism-based; design: dose 7 mg/kg; settings: Canis lupus familiaris, in the assay text read “for 60 days” for “for 90 days”; summary of the method: as §1
Canis familiaris [21] = experiment: Immunostimulatory activity in mongrel dog infected with Trypanosoma cruzi Berenice-78 assessed as production of antibody IgG2 at 7 mg/kg, po BID for 90 days measured after 6 months by ELISA; assay type: functional, organism-based; design: dose 7 mg/kg; settings: Canis lupus familiaris, in the assay text read “for 60 days” for “for 90 days”; summary of the method: as §1
Trypanosoma cruzi [22] = experiment: Antitrypanosomal activity against Trypanosoma cruzi Y infected in mongrel dog assessed as reduction in INFgamma production in right atrium at 7 mg/kg, po BID after 180 days by semiquantitative RT-PCR; settings: Cardiac atrium
Canis familiaris [23] = experiment: Immunostimulatory activity in mongrel dog infected with Trypanosoma cruzi Berenice-78 assessed as production of antibody IgG at 12 mg/kg, po BID for 90 days measured up to 30 days by ELISA; assay type: functional, organism-based; design: dose 12 mg/kg; settings: Canis lupus familiaris; summary of the method: as §1
Canis familiaris [24] = experiment: Toxicity in mongrel dog infected with Trypanosoma cruzi Berenice-78 assessed as weight loss at 12 mg/kg, po BID for 90 days started 12 to 22 days postinfection measured after 1 day; assay type: organism-based, Canis lupus familiaris; design: dose 12 mg/kg, route oral; settings: in vivo, 24 h; summary of the method: as §2
Trypanosoma cruzi [25] = experiment: Antimicrobial activity against Trypanosoma cruzi Y infected in mongrel dog assessed as suppression of microbial proliferation at 7 mg/kg, po BID started 12 to 22 days postinfection measured after 1 day; assay type: functional, organism-based; design: dose 7 mg/kg; summary of the method: as §4
Trypanosoma cruzi [26] = experiment: Antimicrobial activity against Trypanosoma cruzi Y infected in mongrel dog assessed as suppression of microbial proliferation at 12 mg/kg, po BID started 12 to 22 days postinfection measured after 1 day; assay type: functional, organism-based; design: dose 12 mg/kg; summary of the method: as §4
Canis familiaris [27] = experiment: Toxicity in mongrel dog infected with Trypanosoma cruzi Y assessed as weight loss at 7 mg/kg, po BID for 90 days started 12 to 22 days postinfection measured after 6 months; assay type: organism-based, Canis lupus familiaris; design: dose 7 mg/kg, route oral; settings: in vivo, 4383 h; summary of the method: as §2
Trypanosoma cruzi [28] = experiment: Antimicrobial activity against Trypanosoma cruzi Berenice-78 infected in mongrel dog assessed as suppression of microbial proliferation at 7 mg/kg, po BID started 12 to 22 days postinfection measured after 1 day; assay type: functional, organism-based; design: dose 7 mg/kg; summary of the method: as §4
Canis familiaris [29] = experiment: Toxicity in mongrel dog infected with Trypanosoma cruzi Y assessed as weight loss at 12 mg/kg, po BID for 90 days started 12 to 22 days postinfection measured after 6 months; assay type: organism-based, Canis lupus familiaris; design: dose 12 mg/kg, route oral; settings: in vivo, 4383 h; summary of the method: as §2
Trypanosoma cruzi [30] = experiment: Antimicrobial activity against Trypanosoma cruzi Berenice-78 infected in mongrel dog assessed as survival of dog at 7 mg/kg, po BID started 12 to 22 days postinfection measured after 1 day; assay type: functional; summary of the method: as §3
Canis familiaris [31] = experiment: Immunostimulatory activity in mongrel dog infected with Trypanosoma cruzi Berenice-78 assessed as production of antibody IgG2 at 7 mg/kg, po BID for 90 days measured up to 30 days by ELISA; assay type: functional, organism-based; design: dose 7 mg/kg; settings: Canis lupus familiaris; summary of the method: as §1

SMILES: O=C(Cn1ccnc1[N+](=O)[O-])NCc1ccccc1 [BENZNIDAZOLE]
- Activity (Canis familiaris [1]): Active
- Activity (Canis familiaris [2]): Non-toxic
- Activity (Trypanosoma cruzi [3]): Active
- Activity (Canis familiaris [4]): Active
- Activity (Canis familiaris [5]): Active
- Activity (Trypanosoma cruzi [6]): 100%
- Activity (Trypanosoma cruzi [7]): Active
- Activity (Trypanosoma cruzi [8]): 100%
- Activity (Canis familiaris [9]): Active
- Activity (Canis familiaris [10]): Active
- Activity (Canis familiaris [11]): Active
- Activity (Canis familiaris [12]): Toxic
- Activity (Trypanosoma cruzi [13]): Non-toxic
- Activity (Trypanosoma cruzi [14]): 100%
- Activity (Canis familiaris [15]): Active
- Activity (Trypanosoma cruzi [16]): 0%
- Activity (Trypanosoma cruzi [17]): 0%
- Activity (Canis familiaris [18]): Active
- Activity (Canis familiaris [19]): Non-toxic
- Activity (Canis familiaris [20]): Active
- Activity (Canis familiaris [21]): Active
- Activity (Trypanosoma cruzi [22]): Active
- Activity (Canis familiaris [23]): Active
- Activity (Canis familiaris [24]): Toxic
- Activity (Trypanosoma cruzi [25]): Non-toxic
- Activity (Trypanosoma cruzi [26]): Non-toxic
- Activity (Canis familiaris [27]): Non-toxic
- Activity (Trypanosoma cruzi [28]): Non-toxic
- Activity (Canis familiaris [29]): Non-toxic
- Activity (Trypanosoma cruzi [30]): 100%
- Activity (Canis familiaris [31]): Active
